The values that follow come from ChEMBL document CHEMBL1157933, “The anti-cancer, anti-inflammatory and tuberculostatic activities of a series of 6,7-substituted-5,8-quinolinequinones” (Bioorg Med Chem, 2010).

A short description of test [1]: Antiinflammatory activity in human neutrophils assessed as inhibition of PMA-induced superoxide production after 20 mins by WST1 assay. The class given is functional, cell-based. As to conditions: Neutrophil. (In general: Tetrazolium dyes change colour on reduction, which living cells bring about.)
In test [2] the test system is HL-60. The test can be described thus: Antiproliferative activity against human HL60 cells after 48 hrs by MTT assay. Type of test: functional, cell-based. As to conditions: HL-60, 48 h.
A short description of test [3]: Antiproliferative activity against human T cells after 48 hrs by MTT assay. The class given is cell-based. As to conditions: T-cell. In outline: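 Healthy-donor PBMC (Ficoll-hypaque) activated 2 days with CD2/CD3/CD28-loaded anti-biotin beads, then expanded 2–4 days with 20 U/mL IL-2. Cells plated at 0.2 × 10^6 cells/mL in complete RPMI with varied compound concentrations for 48 h at 37 °C; MTT 2 h, SDS/DMF lysis overnight, absorbance 570 nm. Triplicate, mean reported.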

As usually defined, the IC50 is the concentration that gives 50% inhibition. Consider `O=C1C(NCCBr)=C(Cl)C(=O)c2ncccc21`, for which the results for the half-maximal inhibitory concentration (IC50) in test [1], in test [2] and in test [3] were 20 µM, 1.65 µM and 2.56 µM, respectively.

For `O=C1C(NCCCl)=C(Cl)C(=O)c2ncccc21`, the results for the IC50 in test [1], in test [2] and in test [3] were 37 µM, 1.62 µM and 2.29 µM, respectively.

In the case of `Cc1ccc2c(n1)C(=O)C(Cl)=C(Cl)C2=O`, the 50% inhibitory concentration (IC50) in test [1] worked out at 3.4 µM; in test [2], 18.7 µM; in test [3] it was 44.9 µM.

For `O=C1C(NC(c2ccccc2)c2ccccc2)=C(Cl)C(=O)c2ncccc21`, the IC50 in test [1] was determined as 33.9 µM; in test [2], 2.45 µM; in test [3], 2.59 µM.

With `CNC1=C(Cl)C(=O)c2ncccc2C1=O`, the IC50 in test [1] was found to be 78.9 µM; in test [2] it was 2.45 µM; in test [3], 3.56 µM.

As for `Cc1ccc(S(=O)(=O)C2=C(Cl)C(=O)c3ncccc3C2=O)cc1`, the IC50 in test [1] was above 200 µM; in test [2], 38.1 µM; in test [3], 35.5 µM.

On to `Cc1ccc2c(n1)C(=O)C(NCCBr)=C(Cl)C2=O`, for which the results for the IC50 in test [1], in test [2] and in test [3] were 73.2 µM, 1.21 µM and 1.59 µM, respectively.

As for `CNC1=C(Cl)C(=O)c2cccnc2C1=O`, the IC50 in test [1] was found to be 41.1 µM; in test [2], 4.3 µM; in test [3], 5.21 µM.

As to `CNC1=C([S+](C)[O-])C(=O)c2ncccc2C1=O` (stereo not drawn), the values for the concentration for half-maximal inhibition (IC50) in test [1], in test [2] and in test [3] were above 200 µM, 12.1 µM and 11.8 µM, respectively.

Regarding `CSC1=C(SC)C(=O)c2ncccc2C1=O`, the results for the concentration for half-maximal inhibition (IC50) in test [1], in test [2] and in test [3] were 0.11 µM, 1.23 µM and 1.69 µM, respectively.

`O=C1C(Sc2ccccc2)=C(Sc2ccccc2)C(=O)c2ncccc21`: the half-inhibitory concentration (IC50) in test [1] is 24.8 µM; in test [2] it was 3.68 µM; in test [3], 7.77 µM.

As for `CNC1=C(Sc2ccccc2)C(=O)c2cccnc2C1=O`, the values for the IC50 in test [1], in test [2] and in test [3] were 92.8 µM, 5.88 µM and 6.91 µM, respectively.

On to `CSC1=C(N)C(=O)c2cccnc2C1=O`, for which the half-inhibitory concentration (IC50) in test [1] is above 150 µM; in test [2], 7.64 µM; in test [3] it was 8.32 µM.

For the compound `CS(=O)(=O)C1=C(N)C(=O)c2cccnc2C1=O`, the 50% inhibitory concentration (IC50) was above 200 µM in test [1], 4.53 µM in test [2] and 19.3 µM in test [3].

Take `Oc1c(Sc2ccccc2)c(Sc2ccccc2)c(O)c2ncccc12`: the values for the 50% inhibitory concentration (IC50) in test [1], in test [2] and in test [3] were 2.3 µM, 6.95 µM and 10 µM, respectively.

On to `O=C1c2cccnc2C(=O)C2SCCNC12` (stereo not drawn), for which the IC50 in test [1] is above 200 µM; in test [2] it was 4.24 µM; in test [3], 5.88 µM.

On to `CNC1=C(Sc2ccccc2)C(=O)c2ncccc2C1=O`, for which the IC50 in test [1] is above 150 µM; in test [2], 8.03 µM; in test [3], 12.2 µM.

Consider `CNC1=C(SC)C(=O)c2cccnc2C1=O`, for which the IC50 in test [1] was above 200 µM; in test [2] it was 7.92 µM; in test [3], 7.57 µM.

For `CNC1=C([S+](C)[O-])C(=O)c2cccnc2C1=O` (stereo not drawn), the IC50 was above 200 µM in test [1], 33.2 µM in test [2] and 13.4 µM in test [3].

For the compound `O=C1C(Cl)=C(NCCBr)C(=O)c2ncccc21`, the results for the IC50 in test [1], in test [2] and in test [3] were 20.7 µM, 1.2 µM and 2.5 µM, respectively.

Regarding `Cc1ccc(S(=O)(=O)C2=C(S(=O)(=O)c3ccc(C)cc3)C(=O)c3ncccc3C2=O)cc1`, the half-maximal inhibitory concentration (IC50) is above 200 µM in test [1], 61.6 µM in test [2] and 40.5 µM in test [3].

In the case of `CNC1=C(SC)C(=O)c2ncccc2C1=O`, the concentration for half-maximal inhibition (IC50) in test [1] is above 200 µM; in test [2] it was 3.44 µM; in test [3] it was 19.5 µM.

For the compound `C[S+]([O-])C1=C(N)C(=O)c2cccnc2C1=O` (stereo not drawn), the figures for the IC50 in test [1], in test [2] and in test [3] were above 200 µM, 1.3 µM and 1.93 µM, respectively.

As to `Cc1ccc2c(n1)C(=O)C(Cl)=C(NCCBr)C2=O`, the values for the 50% inhibitory concentration (IC50) in test [1], in test [2] and in test [3] were 34.2 µM, 1.3 µM and 2.23 µM, respectively.

As to `O=C1C2=C(NCCS2)C(=O)c2ncccc21`, the IC50 in test [1] was above 200 µM; in test [2] it was 3.52 µM; in test [3] it was 6.02 µM.

Consider `O=C1C(Cl)=C(NCCCl)C(=O)c2ncccc21`, for which the IC50 in test [1] came out at 31 µM; in test [2], 1.94 µM; in test [3] it was 2.27 µM.
